From ChEMBL document CHEMBL4513216, “Probing the Open Global Health Chemical Diversity Library for Multistage-Active Starting Points for Next-Generation Antimalarials” (ACS Infect Dis, 2020) come the findings set out here.

The nature of the data set: Toxicity liver stage against HepG2, at 10uM. The format is cell-based. Details: test concentration 10 uM, cell line HepG2-A16-CD81EGFP. To be noted: human, HepG2-A16-CD81EGFP cells; read-out: INHIBITION
The procedure, abridged: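 Uninfected HepG2-A16-CD81EGFP cells, 3 × 10^3 per well, 1536-well, plated on prespotted compound at 10 μM final, parasite-free screening media added to match infected plates; puromycin 10 μM positive, DMSO 0.5% negative; run in parallel with 48 h PbLuc assay at 37 °C, 5% CO2; viability by CellTiter-Glo luminescence, normalized to controls.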
As to `Clc1ccc(CN2CCOC[C@H](Oc3cccnc3)C2)cc1`, the cytotoxicity at 10 µM turned out to be 6.12%.

`OCCc1cc(CC2(NCc3ccc(C(F)(F)F)cc3)COC2)no1`: the cytotoxicity at 10 µM is -4.41%.

`O=C1N(Cc2ccccn2)C[C@H]2CN(C3CCOCC3)CCN12`: the cytotoxicity at 10 µM came to 7.94%.

`COCCN1C[C@H]2CN(C(=O)c3ccc4c(c3)OCO4)CCN2C1=O`: the cytotoxicity at 10 µM worked out at 13.7%.

In the case of `Cc1[nH]c2nc(CNc3cccc(Cl)c3)nn2c(=O)c1C`, the cytotoxicity at 10 µM was determined as 0.0924%.

`CC(C)OCCCNC(=O)C1CC(=O)N(c2n[nH]c3cccc(F)c23)C1` (configuration not stated): the cytotoxicity at 10 µM was -4.73%.

For the compound `Cc1ncn(CCNC(=O)Nc2ccccc2)c(=O)c1C`, the cytotoxicity at 10 µM was -4.39%.

Regarding `O=C(COc1ccc(-n2cccn2)nn1)NC1CCCCC1`, the cytotoxicity at 10 µM was -1.03%.

Consider `COCCNC(=O)c1ccc2ccc(N3CCN(CC4CC4)CC3)n2c1`, for which the cytotoxicity at 10 µM is 6.59%.

For the compound `CN(C)CC(=O)N1CCC2(CC1)CN(Cc1cccnc1)C(=O)CO2`, the cytotoxicity at 10 µM was -8.99%.

As to `CC(=O)N1CCO[C@@H]2CN(S(=O)(=O)c3ccccc3F)C[C@@H]2C1`, the cytotoxicity at 10 µM was found to be 12.6%.

As for `COCC1c2nnn(C)c2CCN1C(=O)Cc1ccc2c(c1)OCO2` (configuration not stated), the cytotoxicity at 10 µM was 9.46%.

Turning to `O=C1CC(c2ccc(C(=O)O)cc2)c2ncn(-c3ccc(F)cc3)c2N1` (configuration not stated), the cytotoxicity at 10 µM was -3.67%.

Regarding `CC(=O)N1CCN(C(=O)c2sc(-c3ccccc3F)nc2C)CC1`, the cytotoxicity at 10 µM was -3.3%.

In the case of `O=C(Cn1cc(-c2ccccc2)ncc1=O)NC1CCCCC1`, the cytotoxicity at 10 µM is -8.03%.

`CC(=O)c1c(O)n(C)c2ccc(C)cc12`: the cytotoxicity at 10 µM was 8.58%.

Regarding `CC(C)[C@H](NC(=O)NC1CCS(=O)(=O)C1)C(=O)NCc1cccnc1` (some centres not stated), the cytotoxicity at 10 µM is 5.47%.

In the case of `O=C(Cn1ccc2c(Cl)cccc21)N[C@@H](C(=O)O)c1ccccc1`, the cytotoxicity at 10 µM was 2.19%.

As to `Cc1ccc(C(=O)Nc2c(C(=O)N(C)C)nn(C)c2C)cc1`, the cytotoxicity at 10 µM turned out to be 5.59%.

`CCCc1nc(NCCCO)c2c(n1)c(C)nn2CC`: the cytotoxicity at 10 µM was 2.55%.

Take `CC(C)c1cc(C(=O)N[C@@H]2CC[C@@H](Oc3ccccc3)[C@@H]2O)on1`: the cytotoxicity at 10 µM is 2.27%.

Consider `Oc1cc(-c2ccsc2)nc(C2CCN(Cc3cccnc3)CC2)n1`, for which the cytotoxicity at 10 µM was 2.95%.

For the compound `O[C@@H]1CN(Cc2cnccn2)C[C@H]1Oc1ccccc1`, the cytotoxicity at 10 µM was -29.5%.

With `Cc1ccnc(C2CCN(S(=O)(=O)c3cn(C)cn3)CC2)n1`, the cytotoxicity at 10 µM came out at 3.24%.

For the compound `CCc1ccccc1Nc1noc2c1CN(C(=O)CNC(C)=O)CC2`, the cytotoxicity at 10 µM is -20.1%.

In the case of `Cc1nc(C2CCCN2C(=O)Cc2ccc(F)cc2)nc(O)c1C` (configuration not stated), the cytotoxicity at 10 µM is -30.4%.

Take `CC(C)CC(=O)Nc1ccccc1Oc1ccsc1C(=O)O`: the cytotoxicity at 10 µM stood at 6.2%.

Take `CC(=O)NC(Cc1c[nH]c2cc(F)ccc12)C(=O)Nc1nncs1` (configuration not stated): the cytotoxicity at 10 µM is 1.22%.

For `CN(C)S(=O)(=O)N(C)C(c1cccnc1)c1ccc(F)c(F)c1` (configuration not stated), the cytotoxicity at 10 µM was -3.53%.

In the case of `O=C(NCCNC(=O)C1CC1)c1sccc1Br`, the cytotoxicity at 10 µM was 1.66%.

In the case of `CC(NC(=O)c1ccoc1)C(=O)N(C)Cc1ccc(O)cc1` (configuration not stated), the cytotoxicity at 10 µM is -3.59%.

As for `COc1ccccc1CN1CCCC(n2cccn2)C1` (configuration not stated), the cytotoxicity at 10 µM was determined as 2%.

As to `Cc1noc(CN(Cc2ccc3c(c2)OCCO3)Cc2ccco2)n1`, the cytotoxicity at 10 µM is -10.8%.

Turning to `CC(C)CN(CC(O)c1ccccc1)C(=O)Nc1nccs1` (configuration not stated), the cytotoxicity at 10 µM is -1.96%.

In the case of `CCN(CCCNC(=O)Nc1ccccc1C(C)C)S(C)(=O)=O`, the cytotoxicity at 10 µM was -0.132%.

For `COc1ccccc1CNC(=O)N1CCCC(CO)C1` (configuration not stated), the cytotoxicity at 10 µM stood at 0.91%.

With `O=C(NCCc1cccnc1)NCCc1cccs1`, the cytotoxicity at 10 µM was -1.51%.

With `CC(NC(=O)NCC(C)(C)O)c1ccc(-c2cncnc2)cc1` (configuration not stated), the cytotoxicity at 10 µM is 6.27%.

Turning to `O=C(CN1C=Nc2ccccc2S1(=O)=O)NC1CCCCC1`, the cytotoxicity at 10 µM turned out to be 4.75%.

Consider `CC(C)C(C(=O)NCC1CC1)n1cnc2cc(F)c(F)cc21` (configuration not stated), for which the cytotoxicity at 10 µM is 3.26%.

Consider `Cc1occc1C(=O)NCC(=O)NCCOc1cccc(Cl)c1`, for which the cytotoxicity at 10 µM stood at 0.0264%.

Turning to `COc1c(CNCc2cccnc2OC(C)C)c(C(C)C)nn1C`, the cytotoxicity at 10 µM came out at 11.1%.

For the compound `COc1ccc(CNC(=O)CNc2cc3c(cc2Cl)OCCO3)cc1`, the cytotoxicity at 10 µM was -0.238%.

As for `O=C(c1csc(-c2cccs2)n1)N1CCN2CCCCC2C1` (configuration not stated), the cytotoxicity at 10 µM is -3.04%.

For the compound `CCN1CCN(C(=O)c2c[nH]c(C(C)C)n2)c2ccccc21`, the cytotoxicity at 10 µM came out at 11.2%.

`CN(Cc1nc2ccccc2c(=O)[nH]1)C1CC(=O)N(C2CC2)C1=O` (configuration not stated): the cytotoxicity at 10 µM was determined as 4.09%.

For `Cc1ccc(F)c(S(=O)(=O)NCc2cccc(N3CCOC3=O)c2)c1`, the cytotoxicity at 10 µM worked out at 9.62%.

On to `CC1CCN(c2ccc(CNC(=O)NCCn3ccnc3)cn2)CC1`, for which the cytotoxicity at 10 µM was -9.48%.

`N#CCc1ccc(OCC(=O)NS(=O)(=O)c2ccc(Br)s2)cc1`: the cytotoxicity at 10 µM is -5.46%.

In the case of `CN(Cc1ccco1)C(=O)CN1CCc2ccccc2C1`, the cytotoxicity at 10 µM was -2.19%.

Consider `CCOc1cccc(CSC(C)c2nc(C)no2)n1` (configuration not stated), for which the cytotoxicity at 10 µM is -22.6%.

As for `N#Cc1ccc(SCCC(=O)N(Cc2cccnc2)C2CC2)cc1`, the cytotoxicity at 10 µM was 12.3%.

Consider `CCc1nccn1CC(=O)Nc1cccc(C(=O)OC)c1`, for which the cytotoxicity at 10 µM is -6.88%.

In the case of `N#Cc1c(F)cccc1NCCCOCC1CCOCC1`, the cytotoxicity at 10 µM was -1.25%.

Turning to `Cc1cccnc1NC(=O)C1CCCN1Cc1ccccc1` (configuration not stated), the cytotoxicity at 10 µM came to 10.2%.

As for `COc1ncccc1C(=O)N1CCC(CNC(C)=O)CC1`, the cytotoxicity at 10 µM was 3.17%.

Regarding `CCc1nnc2n1CCN(Cc1csc(-c3ccsc3)n1)C2`, the cytotoxicity at 10 µM is -17.5%.

`Cc1c(NC(=O)NCC(C)N2CCOCC2)cccc1OC(F)F` (configuration not stated): the cytotoxicity at 10 µM was -2.88%.

For `N#Cc1c(N)nc2c(c1-c1cnc(N3CCCC3)nc1)COCC2`, the cytotoxicity at 10 µM amounted to 10.5%.

As to `CCN1CC(CN(C)Cc2nc(-c3cccc(C)c3)oc2C)CC1=O` (configuration not stated), the cytotoxicity at 10 µM is -9.8%.

For `O=C(O)c1cccc(C2CCCN(S(=O)(=O)C3CC3)C2)c1` (configuration not stated), the cytotoxicity at 10 µM was determined as 3.24%.

As for `c1ccc(SCCN2CCN(CCn3cncn3)CC2)cc1`, the cytotoxicity at 10 µM was -2.88%.

Turning to `CC1(C)Cc2nc(C(C)(C)C)ncc2C(NC(=O)C2(N)CC2)C1` (configuration not stated), the cytotoxicity at 10 µM is -2.49%.

For `COc1cccc(CCC2CCCN(C(C)=O)C2)c1` (configuration not stated), the cytotoxicity at 10 µM is -15.9%.

As for `O=C(C1CCCO1)N1CCC(n2cc(-c3ccc(F)cc3)nn2)CC1` (configuration not stated), the cytotoxicity at 10 µM was -1.41%.

In the case of `Cc1nc(NC(=O)N(C)Cc2ccoc2)nn1C`, the cytotoxicity at 10 µM is -6.03%.

In the case of `Cc1cnn(CCC(=O)N2CCC3(CCC(=O)N(CC4CC4)C3)CC2)c1`, the cytotoxicity at 10 µM was -2.62%.

For `CCNc1ccc(-c2ccnc3c2ccn3C)nn1`, the cytotoxicity at 10 µM was -18.1%.

For the compound `Cc1nccn1C1(C(=O)O)CCN(Cc2ccc3c(c2)OCCO3)CC1`, the cytotoxicity at 10 µM was -1.53%.

As to `CCn1c(N)nc2cc(C(=O)N(C)Cc3cc(C(C)(C)C)n[nH]3)cnc21`, the cytotoxicity at 10 µM is 4.53%.

For `Fc1ccc(NC2CCCN(Cc3ccncc3)C2)cc1` (configuration not stated), the cytotoxicity at 10 µM came to 3.58%.

As for `COc1cccc2c1OCC(CNC(=O)CCCN1CCOCC1)C2` (configuration not stated), the cytotoxicity at 10 µM came out at 16.6%.

As to `COc1ccccc1[C@@H]1CN(Cc2cc(C(C)(C)C)[nH]n2)C[C@H]1C(=O)O`, the cytotoxicity at 10 µM amounted to 18.4%.

With `COc1ccccc1[C@@H]1CN(C(=O)c2csc(C)n2)C[C@H]1C(=O)O`, the cytotoxicity at 10 µM stood at 4.98%.

In the case of `CC(=O)c1cn(CC(=O)NC(C(=O)O)C(C)C)c2ccccc12` (configuration not stated), the cytotoxicity at 10 µM was 0.415%.

`Cc1nc(CN2CCCC(NCc3cnn(C)c3)C2)no1` (configuration not stated): the cytotoxicity at 10 µM was -2.53%.

Take `CC(C)Cc1cc(NC(=O)c2cccnc2)n(C)n1`: the cytotoxicity at 10 µM is -7.09%.

Consider `O=C(NCc1ccc(Cl)s1)NCc1nnc2n1CCCCC2`, for which the cytotoxicity at 10 µM is -2.06%.

In the case of `CCc1ncc2c(n1)CN(Cc1nc(-c3cccnc3)no1)CC2`, the cytotoxicity at 10 µM was -1.62%.

Turning to `CCn1cc(NC(=O)C2CCN(CC(=O)NC3CCCC3)CC2)cn1`, the cytotoxicity at 10 µM is -6.52%.

Turning to `Cc1nc(C)n(CC2CCCN(c3ccc(C#N)cn3)C2)n1` (configuration not stated), the cytotoxicity at 10 µM is -9.67%.

As to `CCc1nc(C)c(C(=O)NCCn2nc3ccccn3c2=O)s1`, the cytotoxicity at 10 µM was -9.42%.

On to `O=C(COc1ccc2c(c1)CCC2)NS(=O)(=O)c1cccnc1`, for which the cytotoxicity at 10 µM was -4.63%.

Take `CC(C)c1noc(CN2CCN(CCO)CC2)n1`: the cytotoxicity at 10 µM is -5.57%.

On to `CC(=O)N1CCCN(C(=O)NCCc2ccc(Cl)s2)CC1`, for which the cytotoxicity at 10 µM was -2.24%.

Regarding `CCCOc1cc(CNC(=O)Nc2cccnc2N2CCCC2)ccn1`, the cytotoxicity at 10 µM is -2.06%.

Consider `c1coc(-c2noc(CN3CC(n4cccn4)C3)n2)c1`, for which the cytotoxicity at 10 µM was found to be 2.96%.

For the compound `CN(C)C(=O)COCc1cncc2c1CCN(Cc1ccccn1)C2`, the cytotoxicity at 10 µM was -2.51%.

Take `CCOCc1cnc2n1CCN(Cc1cccs1)C2C` (configuration not stated): the cytotoxicity at 10 µM stood at 11.3%.

In the case of `CC(C)c1nn(C)c(N(C)C)c1CNCc1cscn1`, the cytotoxicity at 10 µM was -5.54%.

As for `Cc1cccc(CN2C(=O)CCC23CCN(c2ccccn2)CC3)n1`, the cytotoxicity at 10 µM worked out at 3.2%.

Regarding `Cc1cccc(CN2C[C@@H](NC(=O)C3CC3)[C@H]3OCCC[C@H]32)n1`, the cytotoxicity at 10 µM came out at 7.8%.

For `CC(=O)N1CC[C@@H]2CN(Cc3ccncc3)S(=O)(=O)[C@@H]2CC1`, the cytotoxicity at 10 µM amounted to 5.07%.

`Cc1ccc(CNC(C)c2ccc(N3CCN(C)CC3)c(F)c2)o1` (configuration not stated): the cytotoxicity at 10 µM was -2.76%.

On to `CN(C)C[C@@H]1CCC[C@@H]2CN(c3cccnc3)C[C@@H]21`, for which the cytotoxicity at 10 µM was -11.9%.

On to `Cc1nc(CN2C[C@@H](NC(=O)C3CCC3)[C@H]3COC[C@H]32)cs1`, for which the cytotoxicity at 10 µM was 7.58%.

In the case of `CCn1cc(-n2cc3nc(N4CCC(O)CC4)[nH]cc-3c2=O)cn1`, the cytotoxicity at 10 µM amounted to 5.01%.
